Measured values from ChEMBL document CHEMBL5653606 (J Pharmacol Exp Ther, 2011).
Activity calls are given as the source filed them.

Legend:
[1] = biological target: T1, Fatty-acid amide hydrolase 1 (Homo sapiens) (UniProt O00519); test: Inhibition of FAAH in human brain at 10 uM in presence of FP-rhodamine by competitive activity-based protein profiling method; format: tissue-based
T1 sequence (whole entry): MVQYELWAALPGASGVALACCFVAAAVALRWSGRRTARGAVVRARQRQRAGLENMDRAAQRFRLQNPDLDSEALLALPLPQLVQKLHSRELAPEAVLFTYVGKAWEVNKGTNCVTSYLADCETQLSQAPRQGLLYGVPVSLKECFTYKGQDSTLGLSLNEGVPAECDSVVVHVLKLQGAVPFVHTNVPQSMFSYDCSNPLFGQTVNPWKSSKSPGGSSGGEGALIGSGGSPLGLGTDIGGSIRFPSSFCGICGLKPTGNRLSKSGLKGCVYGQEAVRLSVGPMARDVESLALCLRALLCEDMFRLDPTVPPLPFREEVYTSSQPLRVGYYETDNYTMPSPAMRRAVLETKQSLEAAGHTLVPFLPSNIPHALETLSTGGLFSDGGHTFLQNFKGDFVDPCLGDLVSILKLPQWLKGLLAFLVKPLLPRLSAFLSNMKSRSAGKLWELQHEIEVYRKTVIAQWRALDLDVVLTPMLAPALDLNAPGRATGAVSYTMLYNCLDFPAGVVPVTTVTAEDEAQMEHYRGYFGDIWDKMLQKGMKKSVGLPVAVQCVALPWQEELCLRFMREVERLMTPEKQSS
How it was run: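 Competitive ABPP on human and mouse brain, liver and heart proteomes (membrane and soluble fractions), exposed to compound at 10 or 100 μM or to DMSO. Serine hydrolases were then labeled with FP-rhodamine. Gels were read by fluorescence scanning, and loss of band labeling (FAAH or other hydrolases by kDa) was judged.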

[2] = biological target: T2, Fatty-acid amide hydrolase 1 (Homo sapiens, UniProt O00519); test: Inhibition of human FAAH assessed as kinact/Ki ratio incubated for 30 min in presence of glutamate dehydrogenase by 384-well format microplate reader assay
T2 sequence (O00519 whole entry): T1 sequence (whole entry)

[3] = biological target: T3, Fatty-acid amide hydrolase 1 (Rattus norvegicus, UniProt P97612); test: Inhibition of rat FAAH assessed as kinact/Ki ratio incubated for 1 min in presence of glutamate dehydrogenase by 384-well format microplate reader assay
T3 sequence (P97612 whole entry): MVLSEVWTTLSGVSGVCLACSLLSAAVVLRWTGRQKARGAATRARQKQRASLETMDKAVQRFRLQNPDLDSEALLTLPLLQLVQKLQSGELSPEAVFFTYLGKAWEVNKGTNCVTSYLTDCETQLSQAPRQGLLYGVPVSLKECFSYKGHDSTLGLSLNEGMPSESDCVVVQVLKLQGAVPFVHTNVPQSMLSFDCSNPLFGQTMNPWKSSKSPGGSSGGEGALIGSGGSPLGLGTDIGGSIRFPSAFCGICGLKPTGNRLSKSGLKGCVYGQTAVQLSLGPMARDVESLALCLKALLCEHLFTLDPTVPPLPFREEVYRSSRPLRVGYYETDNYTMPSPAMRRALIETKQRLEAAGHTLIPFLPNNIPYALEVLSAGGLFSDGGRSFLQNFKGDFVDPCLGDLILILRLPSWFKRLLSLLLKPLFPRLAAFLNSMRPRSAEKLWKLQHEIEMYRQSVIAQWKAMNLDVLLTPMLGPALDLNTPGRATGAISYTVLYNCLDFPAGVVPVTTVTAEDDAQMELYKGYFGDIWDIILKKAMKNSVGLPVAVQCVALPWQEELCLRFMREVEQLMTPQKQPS

[4] = biological target: T3, Fatty-acid amide hydrolase 1; test: Inhibition of rat FAAH assessed as kinact/Ki ratio incubated for 15 min in presence of glutamate dehydrogenase by 384-well format microplate reader assay
[5] = biological target: T3, Fatty-acid amide hydrolase 1; test: Inhibition of rat FAAH assessed as kinact/Ki ratio incubated for 30 min in presence of glutamate dehydrogenase by 384-well format microplate reader assay
[6] = Oral bioavailability in dog; format: ADME, organism-based, Canis lupus familiaris; settings: in vivo
[7] = Ratio of drug concentration in rat brain to plasma at 1 mg/kg, po administered for 4 hrs by LC/MS analysis; format: ADME, organism-based; settings: brain and plasma
How it was run: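 Male Sprague-Dawley rats received a single oral dose of 1 mg/kg. Plasma (ng/ml) and brain (ng/g tissue) drug levels were measured at 1, 2, 4, 8 and 24 h after dosing.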

[8] = Plasma concentration in rat at 5 mg/kg, po by LC/MS analysis; format: ADME, organism-based; settings: in vivo
Rattus norvegicus [9] = test: Antihyperalgesic activity in CFA induced Sprague-Dawley rat assessed as inhibition of mechanical allodynia at 0.1 mg/kg, po measured for 4 hrs by von frey test; format: functional, organism-based
How it was run: (§1)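 Male Sprague-Dawley rats (200–250 g) given 150 μl CFA (1 mg/ml in mineral oil) intraplantar in the hind paw. Mechanical paw withdrawal thresholds read with Von Frey hairs on day 5 postinjection. Dosed orally as nanocrystalline suspension in 2% polyvinylpyrrolidone/0.15% SDS in water, 10 ml/kg. PWTs taken 4 h postdose for dose-response, or at 1, 2, 4, 8, 24 h for time course.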

[10] = biological target: T4, Fatty-acid amide hydrolase 1 (Rattus norvegicus) (UniProt P97612); test: In vivo inhibition of FAAH in CFA induced Sprague-Dawley rat WBC assessed as elevation of AEA level at 0.1 to 10 mg/kg, po using 3H-labeled AEA as substrate; format: functional, organism-based; settings: dose 0.1-10 mg/kg
T4 sequence (whole entry): T3 sequence (P97612 whole entry)

[11] = biological target: T4, Fatty-acid amide hydrolase 1 (Rattus norvegicus); test: In vivo inhibition of FAAH in CFA induced Sprague-Dawley rat plasma assessed as elevation of NAE level at 0.1 to 10 mg/kg, po; format: functional, organism-based; settings: dose 0.1-10 mg/kg
How it was run: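 Lipid (NAE) levels in rat brain and plasma measured by LC/MS after oral dosing in CFA rats; n = 3 rats/group. Time-course samples taken at 1, 2, 4, 8, 24 h after 1 mg/kg.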

[12] = Brain concentration in CFA induced Sprague-Dawley rat at 0.1 mg/kg, po by LC/MS analysis; format: ADME, organism-based; settings: in vivo, read-out: Ct
[13] = biological target: T4, Fatty-acid amide hydrolase 1 (Rattus norvegicus); test: In vivo inhibition of FAAH in CFA induced Sprague-Dawley rat brain at 1 mg/kg, po measured for 1 to 24 hrs; format: functional, organism-based; settings: time 1-24 hrs
How it was run: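 Brain and blood leukocyte membrane fractions from CFA rats after oral dosing. FAAH activity measured with 3H-labeled AEA substrate, quantifying released 3H-ethanolamine; n = 3 rats/group. Time course sampled at 1, 2, 4, 8, 24 h after 1 mg/kg.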

[14] = biological target: T4, Fatty-acid amide hydrolase 1 (Rattus norvegicus); test: In vivo inhibition of FAAH in CFA induced Sprague-Dawley rat plasma at 1 mg/kg, po measured for 1 to 24 hrs; format: functional, organism-based; settings: time 1-24 hrs
Rattus norvegicus [15] = test: Antihyperalgesic activity in CFA induced Sprague-Dawley rat assessed as partial reduction of mechanical allodynia at 3 mg/kg, po in presence of CB2 antagonist SR144528 by von frey test; format: functional, organism-based; how it was run: as §1
Mus musculus [16] = test: Antinociceptive activity in C57BL6/J mouse assessed as effect in catalepsy at 1 to 10 mg/kg, po administered for 4 hrs; format: functional, organism-based; settings: dose 1-10 mg/kg
How it was run: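 Male C57BL/6J mice, 7 weeks old, n = 8/group, dosed orally at 1 or 10 mg/kg in PEG 300 (4 ml/kg). Tetrad tested 4 h postdose: locomotor activity, tail-immersion thermal nociception, catalepsy (assessed 60 s), body temperature. Means ± S.E.M. versus vehicle.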

Mus musculus [17] = test: In vivo inhibition of rhodamine-azide tagged FAAH expressed in mouse brain at 10 mg/kg, po by CC-ABPP method based in-gel fluorescence scanning analysis; format: functional, organism-based

O=C(Nc1cccnn1)N1CCC(=Cc2cccc(Oc3ccc(C(F)(F)F)cn3)c2)CC1
inhibition [1]: Active | IC50 [2]: 10.7 nM | IC50 [3]: 43.1 nM | IC50 [4]: 26.7 nM | IC50 [5]: 11.1 nM | bioavailability [6]: 58% | Kp at 4 h [7]: 1.6 | concentration [8]: 2800 nM | Activity (Rattus norvegicus [9]): Active | inhibition [10]: Active | inhibition [11]: Active | concentration [12]: 38.9 nM | inhibition [13]: Active | inhibition [14]: Active | Activity (Rattus norvegicus [15]): Active | Activity (Mus musculus [16]): Non-Toxic | inhibition (Mus musculus [17]): Active
